Test results reported in ChEMBL document CHEMBL1126799, “Synthesis of antimicrobial agents. 5. In vivo metabolism of 7-(4-hydroxypiperazin-1-yl)quinolones” (1993).
≈ marks a conversion by molar mass, not a printed value.

How the values were obtained:
Klebsiella pneumoniae = experiment: Tested in vitro against Klebsiella pneumoniae PCI-602 by agar dilution method; type: functional
In short: (§1)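 MIC by 2-fold agar dilution on Mueller–Hinton agar (footnote says sensitivity test agar).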

Pseudomonas aeruginosa [1] = experiment: Tested in vivo against Pseudomonas aeruginosa E-2 in mice after peroral dose of drug with 0.5% sodium carboxy methyl cellulose; type: functional; conditions: po
In short: (§2)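 Mice infected, then given compound orally 1 h post-infection as a suspension in 0.5% sodium CMC. ED50 calculated from cumulative mortality on day 7 post-infection by shortened Weil method.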

Escherichia coli = experiment: Tested in vitro against Escherichia coli NIHJ JC-2 by agar dilution method; type: functional; in short: as §1
Pseudomonas aeruginosa [2] = experiment: Tested in vitro against Pseudomonas aeruginosa IFO3445 by agar dilution method; type: functional; in short: as §1
[3] = system: Staphylococcus epidermidis; experiment: Tested in vitro against Staphylococcus epidermidis IAM12896 by agar dilution method; type: functional; in short: as §1
Serratia marcescens = experiment: Tested in vitro against Serratia marcescens IAM1184 by agar dilution method; type: functional; in short: as §1
Pseudomonas aeruginosa [4] = experiment: Tested in vitro against Pseudomonas aeruginosa E-2 by agar dilution method; type: functional; in short: as §1
Staphylococcus aureus [5] = experiment: Tested in vivo against Staphylococcus aureus IID803 in mice after peroral dose of drug with 0.5% sodium carboxy methyl cellulose; type: functional; conditions: po; in short: as §2
Staphylococcus aureus [6] = experiment: Tested in vitro against Staphylococcus aureus IID803 by agar dilution method; type: functional; in short: as §1
Proteus vulgaris = experiment: Tested in vitro against Proteus vulgaris OX-19 by agar dilution method; type: functional; in short: as §1
Staphylococcus aureus [7] = experiment: Tested in vitro against Staphylococcus aureus FDA209P JC-1 by agar dilution method; type: functional; in short: as §1
Bacillus subtilis = experiment: Tested in vitro against Bacillus subtilis ATCC 6633 by agar dilution method; type: functional; in short: as §1
Salmonella typhimurium = experiment: Tested in vitro against Salmonella Typhimurium IID971 by agar dilution method; type: functional, Salmonella enterica subsp. enterica serovar Typhimurium; conditions: Salmonella enterica; in short: as §1

| MIC (Klebsiella pneumoniae) | MIC (Escherichia coli) | MIC (Pseudomonas aeruginosa [2]) | MIC [3] | MIC (Serratia marcescens) | MIC (Pseudomonas aeruginosa [4]) | MIC (Staphylococcus aureus [6]) | MIC (Proteus vulgaris) | MIC (Staphylococcus aureus [7]) | MIC (Bacillus subtilis) | MIC (Salmonella typhimurium) | SMILES | ED50 (Pseudomonas aeruginosa [1]) | ED50 (Staphylococcus aureus [5]) |
| --- | --- | --- | --- | --- | --- | --- | --- | --- | --- | --- | --- | --- | --- |
| 0.0125 µg/mL (≈ 0.0344 µM) | 0.05 µg/mL (≈ 0.138 µM) | 1.56 µg/mL (≈ 4.29 µM) | 0.78 µg/mL (≈ 2.15 µM) | 0.39 µg/mL (≈ 1.07 µM) | 1.56 µg/mL (≈ 4.29 µM) | 0.2 µg/mL (≈ 0.55 µM) | 0.05 µg/mL (≈ 0.138 µM) | 0.39 µg/mL (≈ 1.07 µM) | 0.05 µg/mL (≈ 0.138 µM) | 0.025 µg/mL (≈ 0.0688 µM) | CC1CN(c2c(F)cc3c(=O)c(C(=O)O)cn(C4CC4)c3c2F)CCN1 (stereo unspecified) | 8.84 mg/kg | 2.21 mg/kg |
| 0.025 µg/mL (≈ 0.0659 µM) | 0.1 µg/mL (≈ 0.264 µM) | 3.13 µg/mL (≈ 8.25 µM) | 0.78 µg/mL (≈ 2.06 µM) | 0.78 µg/mL (≈ 2.06 µM) | 3.13 µg/mL (≈ 8.25 µM) | 0.2 µg/mL (≈ 0.527 µM) | 0.1 µg/mL (≈ 0.264 µM) | 0.39 µg/mL (≈ 1.03 µM) | 0.025 µg/mL (≈ 0.0659 µM) | 0.05 µg/mL (≈ 0.132 µM) | CC1CN(c2c(F)cc3c(=O)c(C(=O)O)cn(C4CC4)c3c2F)CCN1O (stereo unspecified) | 22.9 mg/kg | 1.67 mg/kg |
| 0.025 µg/mL (≈ 0.0662 µM) | 0.1 µg/mL (≈ 0.265 µM) | 3.13 µg/mL (≈ 8.29 µM) | 0.78 µg/mL (≈ 2.07 µM) | 0.78 µg/mL (≈ 2.07 µM) | 3.13 µg/mL (≈ 8.29 µM) | 0.39 µg/mL (≈ 1.03 µM) | 0.1 µg/mL (≈ 0.265 µM) | 0.39 µg/mL (≈ 1.03 µM) | 0.1 µg/mL (≈ 0.265 µM) | 0.1 µg/mL (≈ 0.265 µM) | CC1CN(c2c(F)cc3c(=O)c(C(=O)O)cn(C4CC4)c3c2F)CC(C)N1 (stereo unspecified) | 11.7 mg/kg | 2.21 mg/kg |
| 0.025 µg/mL (≈ 0.0684 µM) | 0.1 µg/mL (≈ 0.274 µM) | 1.56 µg/mL (≈ 4.27 µM) | 0.78 µg/mL (≈ 2.14 µM) | 0.78 µg/mL (≈ 2.14 µM) | 1.56 µg/mL (≈ 4.27 µM) | 0.39 µg/mL (≈ 1.07 µM) | 0.05 µg/mL (≈ 0.137 µM) | 0.39 µg/mL (≈ 1.07 µM) | 0.05 µg/mL (≈ 0.137 µM) | 0.025 µg/mL (≈ 0.0684 µM) | O=C(O)c1cn(C2CC2)c2c(F)c(N3CCN(O)CC3)c(F)cc2c1=O | 4.81 mg/kg | 3.34 mg/kg |
| 0.1 µg/mL (≈ 0.254 µM) | 0.78 µg/mL (≈ 1.98 µM) | 12.5 µg/mL (≈ 31.8 µM) | 0.39 µg/mL (≈ 0.991 µM) | 6.25 µg/mL (≈ 15.9 µM) | 12.5 µg/mL (≈ 31.8 µM) | 0.2 µg/mL (≈ 0.508 µM) | 0.39 µg/mL (≈ 0.991 µM) | 0.2 µg/mL (≈ 0.508 µM) | 0.05 µg/mL (≈ 0.127 µM) | 0.78 µg/mL (≈ 1.98 µM) | CC1CN(c2c(F)cc3c(=O)c(C(=O)O)cn(C4CC4)c3c2F)CC(C)N1O (stereo unspecified) | 35.4 mg/kg | 1.67 mg/kg |

| SMILES | MIC (Klebsiella pneumoniae) | MIC (Escherichia coli) | MIC (Pseudomonas aeruginosa [2]) | MIC [3] | MIC (Serratia marcescens) | MIC (Pseudomonas aeruginosa [4]) | MIC (Staphylococcus aureus [6]) | MIC (Proteus vulgaris) | MIC (Staphylococcus aureus [7]) | MIC (Bacillus subtilis) | MIC (Salmonella typhimurium) | ED50 (Pseudomonas aeruginosa [1]) | ED50 (Staphylococcus aureus [5]) |
| --- | --- | --- | --- | --- | --- | --- | --- | --- | --- | --- | --- | --- | --- |
| O=C(O)c1cn(C2CC2)c2c(F)c(N3CCNCC3)c(F)cc2c1=O | 0.025 µg/mL (≈ 0.0716 µM) | 0.05 µg/mL (≈ 0.143 µM) | 0.78 µg/mL (≈ 2.23 µM) | 0.78 µg/mL (≈ 2.23 µM) | 0.39 µg/mL (≈ 1.12 µM) | 0.78 µg/mL (≈ 2.23 µM) | 0.39 µg/mL (≈ 1.12 µM) | 0.05 µg/mL (≈ 0.143 µM) | 0.2 µg/mL (≈ 0.573 µM) | 0.1 µg/mL (≈ 0.286 µM) | 0.025 µg/mL (≈ 0.0716 µM) | 6.7 mg/kg | 5.82 mg/kg |
| CCn1cc(C(=O)O)c(=O)c2cc(F)c(N3CCNCC3)cc21 [NORFLOXACIN] | 0.1 µg/mL (≈ 0.313 µM) | 0.39 µg/mL (≈ 1.22 µM) | 3.13 µg/mL (≈ 9.8 µM) | 3.13 µg/mL (≈ 9.8 µM) | 0.78 µg/mL (≈ 2.44 µM) | 3.13 µg/mL (≈ 9.8 µM) | 1.56 µg/mL (≈ 4.89 µM) | 0.2 µg/mL (≈ 0.626 µM) | 0.39 µg/mL (≈ 1.22 µM) | 0.39 µg/mL (≈ 1.22 µM) | 0.1 µg/mL (≈ 0.313 µM) | 107 mg/kg | 91.7 mg/kg |
| O=C(O)c1cn(C2CC2)c2cc(N3CCNCC3)c(F)cc2c1=O [CIPROFLOXACIN] | 0.025 µg/mL (≈ 0.0754 µM) |  | 0.78 µg/mL (≈ 2.35 µM) | 1.56 µg/mL (≈ 4.71 µM) | 0.39 µg/mL (≈ 1.18 µM) | 0.78 µg/mL (≈ 2.35 µM) | 0.78 µg/mL (≈ 2.35 µM) | 0.05 µg/mL (≈ 0.151 µM) | 0.39 µg/mL (≈ 1.18 µM) | 0.1 µg/mL (≈ 0.302 µM) | 0.025 µg/mL (≈ 0.0754 µM) | 30.8 mg/kg | 35.4 mg/kg |
| CC1COc2c(N3CCN(C)CC3)c(F)cc3c(=O)c(C(=O)O)cn1c23 (stereo unspecified) [OFLOXACIN] | 0.1 µg/mL (≈ 0.277 µM) | 0.2 µg/mL (≈ 0.553 µM) | 3.13 µg/mL (≈ 8.66 µM) | 0.78 µg/mL (≈ 2.16 µM) | 0.78 µg/mL (≈ 2.16 µM) | 3.13 µg/mL (≈ 8.66 µM) | 0.78 µg/mL (≈ 2.16 µM) | 0.1 µg/mL (≈ 0.277 µM) | 0.39 µg/mL (≈ 1.08 µM) | 0.2 µg/mL (≈ 0.553 µM) | 0.1 µg/mL (≈ 0.277 µM) | 54.5 mg/kg | 8.84 mg/kg |
